Assays:
Eimeria tenella = experiment: Anticoccidial activity (percent reduction in oocyst production) against Eimeria tenella in white leghorn chickens at 100 ppm; type: functional; parameters: scale not given: the % may be the effect or the level left
Summary of the method: (§1)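 White Leghorn chicks were acclimated, then at 3 days old sorted by weight and randomized to medicated or control diets. There were one or two replicates of two birds per treatment. After 24 h of premedication, one bird per replicate got E. acervulina and the other E. tenella, both drug-sensitive laboratory strains. Inocula were sporulated oocysts in tap water, 0.25 mL per bird, giving low-to-moderate infection.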

[1] = target: cGMP-dependent protein kinase (Eimeria tenella, UniProt Q8MMZ8); experiment: In vitro inhibition of Eimeria tenella cGMP-dependent protein kinase
Eimeria acervulina = experiment: Anticoccidial activity (percent reduction in oocyst production) against Eimeria acervulina in white leghorn chickens at 100 ppm; type: functional; parameters: scale not given: the % may be the effect or the level left; summary of the method: as §1

cGMP-dependent protein kinase, sequence (Q8MMZ8 whole entry): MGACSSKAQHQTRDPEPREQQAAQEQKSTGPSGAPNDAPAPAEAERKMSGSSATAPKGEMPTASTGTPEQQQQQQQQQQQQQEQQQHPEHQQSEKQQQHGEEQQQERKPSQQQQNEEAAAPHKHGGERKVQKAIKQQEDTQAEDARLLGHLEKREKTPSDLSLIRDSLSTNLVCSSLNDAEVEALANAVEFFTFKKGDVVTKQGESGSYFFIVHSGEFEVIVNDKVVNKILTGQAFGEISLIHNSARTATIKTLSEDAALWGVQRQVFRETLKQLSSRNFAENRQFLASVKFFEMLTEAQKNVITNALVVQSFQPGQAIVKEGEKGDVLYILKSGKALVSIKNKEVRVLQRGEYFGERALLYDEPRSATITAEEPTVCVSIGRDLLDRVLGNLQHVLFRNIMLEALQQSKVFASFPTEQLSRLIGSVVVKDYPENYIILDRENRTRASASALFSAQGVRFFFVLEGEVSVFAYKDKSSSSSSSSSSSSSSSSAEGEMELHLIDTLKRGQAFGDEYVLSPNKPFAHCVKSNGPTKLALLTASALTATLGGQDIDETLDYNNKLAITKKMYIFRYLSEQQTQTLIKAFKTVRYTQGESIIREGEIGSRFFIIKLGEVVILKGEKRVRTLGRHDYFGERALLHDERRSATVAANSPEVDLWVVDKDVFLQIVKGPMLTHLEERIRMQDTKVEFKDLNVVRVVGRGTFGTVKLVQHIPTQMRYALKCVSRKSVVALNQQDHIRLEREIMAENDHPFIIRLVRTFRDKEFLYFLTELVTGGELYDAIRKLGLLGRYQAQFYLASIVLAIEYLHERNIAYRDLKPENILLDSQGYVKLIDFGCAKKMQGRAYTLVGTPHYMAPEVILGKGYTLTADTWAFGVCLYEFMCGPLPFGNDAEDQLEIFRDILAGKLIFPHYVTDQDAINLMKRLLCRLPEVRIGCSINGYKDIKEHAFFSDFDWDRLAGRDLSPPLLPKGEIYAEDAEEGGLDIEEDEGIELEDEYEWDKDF

| Structure (SMILES) | Activity (Eimeria tenella) | IC50 [1] | Activity (Eimeria acervulina) |
| --- | --- | --- | --- |
| CN1CCC(c2cc(-c3ccncc3)c(-c3ccc(F)c(Cl)c3)[nH]2)CC1 | >=80% | 0.44 nM | – |
| CN1CCC(c2[nH]c(-c3ccc(F)cc3)c(-c3ccncc3)c2Cl)CC1 | – | 1.02 nM | <50% |
| CN1CCC(c2cc(-c3ccncc3)c(-c3ccoc3)[nH]2)CC1 | <50% | 26.3 nM | <50% |
| CCCN1CCC(c2cc(-c3ccncc3)c(-c3ccc(F)cc3)[nH]2)CC1 | <50% | 4.2 nM | <50% |
| CN1CCC(c2nc(-c3ccc(F)cc3)c(-c3ccncc3)[nH]2)CC1 | >=80% | 1.1 nM | <50% |
| CN1CCC(c2cc(-c3ccncc3)c(-c3ccc(F)cc3)nn2)CC1 | <50% | 1000 nM | <50% |
| CN1CCC1CN1CCC(c2cc(-c3ccncc3)c(-c3ccc(F)cc3)[nH]2)CC1 (centres undefined) | >=80% | 0.28 nM | >=80% |
| NCCCN1CCC(c2cc(-c3ccncc3)c(-c3ccc(F)cc3)[nH]2)CC1 | <50% | 0.046 nM | <50% |
| OC1(CN2CCC(c3cc(-c4ccncc4)c(-c4ccc(F)cc4)[nH]3)CC2)CC1 | >=80% | 1.1 nM | >=80% |
| CN1CCC(c2cc(-c3ccccn3)c(-c3ccc(F)cc3)[nH]2)CC1 | <50% | 23.6 nM | <50% |
| Cc1cnccc1-c1cc(C2CCN(C)CC2)[nH]c1-c1ccc(F)cc1 | <50% | 1.7 nM | <50% |
| CN1CCC(c2nc(-c3ccc(F)cc3)c(-c3ccncc3)o2)CC1 | >=80% | 0.97 nM | >=80% |
| CN1CCC(c2cc(-c3ccncc3)c(-c3ccc(F)cc3)o2)CC1 | <50% | 2.1 nM | – |
| CC(N)CN1CCC(c2cc(-c3ccncc3)c(-c3ccc(F)cc3)[nH]2)CC1 (centres undefined) | >=80% | 2 nM | >=80% |
| CN1CCC(c2cc(-c3ccncc3)c(-c3ccc(OC(F)(F)F)cc3)[nH]2)CC1 | >=80% | 46 nM | <50% |
| CN1CCC(c2cc(-c3ccncc3)c(-c3ccco3)[nH]2)CC1 | <50% | 11.1 nM | <50% |
| OCCCN1CCC(c2cc(-c3ccncc3)c(-c3ccc(F)cc3)[nH]2)CC1 | – | 0.53 nM | >=80% |
| CN1CCC(c2cc(-c3ccncc3)c(-c3ccc(F)c(F)c3)[nH]2)CC1 | >=80% | 2 nM | <50% |
| Cc1cc(-c2cc(C3CCN(C)CC3)[nH]c2-c2ccc(F)cc2)ccn1 | <50% | 2.8 nM | <50% |
| NC1(CN2CCC(c3cc(-c4ccncc4)c(-c4ccc(F)cc4)[nH]3)CC2)CC1 | <50% | 0.24 nM | <50% |
| CN1CCC(c2cc(-c3ccncc3)c(-c3ccc(S(C)(=O)=O)cc3)[nH]2)CC1 | >=80% | 42 nM | <50% |

Source: ChEMBL document CHEMBL1140243, “Synthesis and SAR of 2,3-diarylpyrrole inhibitors of parasite cGMP-dependent protein kinase as novel anticoccidial agents” (Bioorg Med Chem Lett, 2005)
